Reference: ChEMBL document CHEMBL1142981, “Identification and synthesis of a novel selective partial PPARdelta agonist with full efficacy on lipid metabolism in vitro and in vivo” (J Med Chem, 2007)
pEC50: −log10 of the molar value.

Experiments:
L6 [1] = assay: Effect on increase in fatty acid oxidation in rat L6 cells relative to GW-501516; assay type: functional; design: concentration or dose not given beside the values
Method in brief: (§1)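 Rat L6 myoblasts differentiated 5 days in 2% serum, then treated 42 h with compound (refreshed at 24 h), followed by 6 h with 0.4 mM palmitate containing [9,10-3H]-palmitic acid on 2% fatty-acid-free BSA. Stopped with 10% TCA; released 3H-H2O collected by overnight equilibration at 50 °C and counted.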

[2] = biological target: T1, Peroxisome proliferator-activated receptor delta (Homo sapiens, UniProt Q03181)
T1 sequence (Q03181 whole entry): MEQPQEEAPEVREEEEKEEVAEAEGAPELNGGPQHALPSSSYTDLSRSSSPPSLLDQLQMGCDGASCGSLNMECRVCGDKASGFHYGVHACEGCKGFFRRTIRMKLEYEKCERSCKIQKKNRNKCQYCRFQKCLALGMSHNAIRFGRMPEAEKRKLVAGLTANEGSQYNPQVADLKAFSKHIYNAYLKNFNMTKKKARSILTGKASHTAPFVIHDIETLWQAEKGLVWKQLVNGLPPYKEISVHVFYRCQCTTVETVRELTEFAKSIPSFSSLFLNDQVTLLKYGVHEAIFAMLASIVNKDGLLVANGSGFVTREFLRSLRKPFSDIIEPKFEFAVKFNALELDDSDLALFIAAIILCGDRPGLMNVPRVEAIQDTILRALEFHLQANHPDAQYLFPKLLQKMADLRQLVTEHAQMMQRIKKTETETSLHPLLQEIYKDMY

L6 [3] = assay: Effect on fatty acid oxidation in rat L6 cells; assay type: functional, cell-based; method in brief: as §1
[4] = biological target: T2, Peroxisome proliferator-activated receptor alpha (Homo sapiens) (UniProt Q07869); assay: Activity at human liver PPAR alpha expressed in HEK293 cells by GAL4 transactivation assay relative to NNC61-4655; assay type: cell-based
T2 sequence (whole entry): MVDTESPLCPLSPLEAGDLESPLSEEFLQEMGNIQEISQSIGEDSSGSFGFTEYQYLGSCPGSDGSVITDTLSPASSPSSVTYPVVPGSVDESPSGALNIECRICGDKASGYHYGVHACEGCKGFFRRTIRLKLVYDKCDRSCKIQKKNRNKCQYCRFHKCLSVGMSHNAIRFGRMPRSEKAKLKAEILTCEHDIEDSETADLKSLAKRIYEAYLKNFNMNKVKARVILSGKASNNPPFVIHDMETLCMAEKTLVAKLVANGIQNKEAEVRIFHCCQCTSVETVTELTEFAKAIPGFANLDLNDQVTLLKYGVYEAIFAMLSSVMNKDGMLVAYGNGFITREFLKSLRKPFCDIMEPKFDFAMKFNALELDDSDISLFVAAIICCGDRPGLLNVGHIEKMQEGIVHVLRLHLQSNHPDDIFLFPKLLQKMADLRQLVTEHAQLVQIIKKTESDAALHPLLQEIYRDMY

[5] = biological target: T3, Peroxisome proliferator-activated receptor alpha (Homo sapiens, UniProt Q07869); assay: Activity at human liver PPAR alpha expressed in HEK293 cells by PPAR-GAL4 transactivation assay; assay type: cell-based
T3 sequence (Q07869 whole entry): T2 sequence (whole entry)

[6] = Plasma Cmax in Sprague-Dawley rat at 0.45 mg/kg, po; assay type: ADME, organism-based; design: dose 0.45 mg/kg, route oral
Method in brief: (§2)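 Male SD rats, single oral dose in 5% ethanol/10% HPCD/phosphate buffer pH 7.5-8.0, n = 8. One animal was killed at each of 5, 15, 30, 60, 90, 120, 240 and 360 min. EDTA plasma was analysed by turbulent-flow LC-MS/MS. Cmax, half-life and oral bioavailability were taken from the plasma curves, with bioavailability using a parallel i.v. arm.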

[7] = Half life in Sprague-Dawley rat at 0.45 mg/kg, po; assay type: ADME, organism-based; design: dose 0.45 mg/kg, route oral; details: in vivo; method in brief: as §2
[8] = biological target: T4, Peroxisome proliferator-activated receptor gamma (Homo sapiens, UniProt P37231); assay type: cell-based, HEK293
T4 sequence (P37231 whole entry): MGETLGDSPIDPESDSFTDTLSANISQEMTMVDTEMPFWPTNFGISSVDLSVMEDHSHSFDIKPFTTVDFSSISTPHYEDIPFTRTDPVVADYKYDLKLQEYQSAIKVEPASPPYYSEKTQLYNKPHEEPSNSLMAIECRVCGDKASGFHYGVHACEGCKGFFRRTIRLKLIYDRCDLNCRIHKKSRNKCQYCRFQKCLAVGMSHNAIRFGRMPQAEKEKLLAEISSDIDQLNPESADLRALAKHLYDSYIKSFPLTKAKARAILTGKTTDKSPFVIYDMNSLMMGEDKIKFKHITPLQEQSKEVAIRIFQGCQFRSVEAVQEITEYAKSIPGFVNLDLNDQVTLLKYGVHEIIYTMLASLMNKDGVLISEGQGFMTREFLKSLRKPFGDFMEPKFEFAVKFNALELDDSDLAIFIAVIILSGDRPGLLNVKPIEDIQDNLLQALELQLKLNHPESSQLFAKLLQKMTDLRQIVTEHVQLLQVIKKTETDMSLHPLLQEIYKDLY

[9] = Half life in Sprague-Dawley rat at 0.43 mg/kg, po; assay type: ADME, organism-based; design: dose 0.43 mg/kg, route oral; details: in vivo
Method in brief: (§3)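 Male SD rats dosed once i.v. or p.o. (n = 8 per route), vehicle 5% ethanol, 10% HPCD, phosphate buffer pH 7.5-8.0. One animal sacrificed at each of 5, 15, 30, 60, 90, 120, 240 and 360 min; EDTA plasma analysed by high turbulence LC-MS/MS. Each data point represents one animal.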

[10] = Volume of distribution in Sprague-Dawley rat at 0.20 mg/kg, iv; assay type: ADME, organism-based; design: dose 0.2 mg/kg, route intravenous; details: in vivo, 0.2 mg/kg, read-out: Vss
Method in brief: (§4)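 Male SD rats received a single p.o. or i.v. dose (n = 8 per route) in 5% ethanol, 10% HPCD and phosphate buffer, pH 7.5-8.0. At 5, 15, 30, 60, 90, 120, 240 and 360 min one rat was sacrificed per time point. EDTA plasma was assayed by high turbulence LC-MS/MS. Cmax and bioavailability were taken from oral dosing; volume of distribution is at steady state.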

[11] = Clearance in Sprague-Dawley rat at 0.20 mg/kg, iv; assay type: ADME, organism-based; design: dose 0.2 mg/kg, route intravenous; details: in vivo, 0.2 mg/kg; method in brief: as §3
[12] = Plasma Cmax in Sprague-Dawley rat at 0.43 mg/kg, po; assay type: ADME, organism-based; design: dose 0.43 mg/kg, route oral; method in brief: as §4
[13] = Half life in Sprague-Dawley rat at 2.35 mg/kg, po; assay type: ADME, organism-based; design: dose 2.35 mg/kg, route oral; details: in vivo; method in brief: as §3
[14] = Clearance in Sprague-Dawley rat at 1.18 mg/kg, iv; assay type: ADME, organism-based; design: dose 1.18 mg/kg, route intravenous; details: in vivo; method in brief: as §3
[15] = Oral bioavailability in Sprague-Dawley rat at 2.35 mg/kg; assay type: ADME, organism-based; details: in vivo; method in brief: as §4
[16] = Plasma Cmax in Sprague-Dawley rat at 2.35 mg/kg, po; assay type: ADME, organism-based; design: dose 2.35 mg/kg, route oral; method in brief: as §4
[17] = Volume of distribution in Sprague-Dawley rat at 1.18 mg/kg, iv; assay type: ADME, organism-based; design: dose 1.18 mg/kg, route intravenous; details: in vivo, read-out: Vss; method in brief: as §4

SMILES	pEC50 [2]	Efficacy [4] [%]	pEC50 [5]	Cmax [6] [µg/mL]	half-life [7] [h]	half-life [9] [h]	Vd [10] [L/kg]	clearance [11] [L/h/kg]	Cmax [12] [µg/mL]	Activity (L6 [1]) [%]	pEC50 (L6 [3])	pEC50 [8]	half-life [13] [h]	clearance [14] [L/h/kg]	bioavailability [15] [%]	Cmax [16] [µg/mL]	Vd [17] [L/kg]
O=C(O)Cc1cccc(OCC=C(c2ccc(Br)cc2)c2ccc(Br)cc2)c1	6.08	> 19	< 5.00	0.419	2.55	–	–	–	–	78	6.65	< 5.00	–	–	–	–	–
Cc1cc(SCC=C(c2ccc(Br)cc2)c2ccc(Br)cc2)ccc1OCC(=O)O	7.77	> 22	< 5.00	–	–	–	–	–	–	75	8.52	< 5.00	2.52	0.6	95	0.887	0.9
CN(CCOc1ccc(CC2SC(=O)NC2=O)cc1)c1ccccn1 (stereo unspecified) [ROSIGLITAZONE]	–	> 24	–	–	–	–	–	–	–	58	5.30	–	–	–	–	–	–

Continued, in another order:

pEC50 [2]	Efficacy [4] [%]	pEC50 [5]	Cmax [6] [µg/mL]	half-life [7] [h]	half-life [9] [h]	Vd [10] [L/kg]	clearance [11] [L/h/kg]	Cmax [12] [µg/mL]	SMILES	Activity (L6 [1]) [%]	pEC50 (L6 [3])	pEC50 [8]	half-life [13] [h]	clearance [14] [L/h/kg]	bioavailability [15] [%]	Cmax [16] [µg/mL]	Vd [17] [L/kg]
6.28	> 12	< 5.00	–	–	–	–	–	–	O=C(O)CCc1ccc(OCC=C(c2ccc(Br)cc2)c2ccc(Br)cc2)cc1	69	6.67	–	–	–	–	–	–
5.96	> 14	< 5.00	–	–	7.45	1.4	0.36	0.252	O=C(O)Cc1ccc(OCC=C(c2ccc(Br)cc2)c2ccc(Br)cc2)cc1	62	6.69	–	–	–	–	–	–
